The list is not random: actives were taken first. Their share in the collection is about 2.9%.
S100A4 inh HTS: inhibitors of S100A4-myosin IIA peptide binding, primary screen, biochemical, fluorescence polarization, TAMRA-MyoIIA peptide | AID 652163, 2013 | actives 0.14% (n = 360,000) | inhibition, % at 10.7 µM;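 active = mean inhibition of at least 70% across replicates, with every replicate also reaching that level; inconclusive = mean inhibition reaches 70% but some replicates fall short; inactive = mean inhibition below 70%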
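Assay system: human S100A4 monomer with TAMRA-labelled myosin IIA peptide / Buffer or medium: Calcium-containing HEPES buffer, pH 7.2 / Reagent: TAMRA-labelled myosin IIA heavy-chain peptide probe, 5 nM / Compound: one dose per compound / Timing: polarization read 5 min after assay mix addition, stable 5–60 min / Benchmarks: neutral control DMSO, positive control TFP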
ERAP1 inh: human ERAP1 aminopeptidase inhibitors, primary screen, biochemical, single point, plate reader; recombinant ERAP1, Leu-AMC fluorescence, 60 min; inhibition, % at 10.7 µM; Endoplasmic reticulum aminopeptidase 1 (Homo sapiens), Q9NZ08; AID 652197, 2013; actives 0.15% (n = 340,000);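 active = mean replicate inhibition of at least 30%, or all replicates individually reaching that 30% level; inactive = mean below 30% and not every replicate reaching it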;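 also: 0% = neutral control wells and 100% = L-leucinethiol positive control wells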
Target sequence (Q9NZ08 whole entry, looked up): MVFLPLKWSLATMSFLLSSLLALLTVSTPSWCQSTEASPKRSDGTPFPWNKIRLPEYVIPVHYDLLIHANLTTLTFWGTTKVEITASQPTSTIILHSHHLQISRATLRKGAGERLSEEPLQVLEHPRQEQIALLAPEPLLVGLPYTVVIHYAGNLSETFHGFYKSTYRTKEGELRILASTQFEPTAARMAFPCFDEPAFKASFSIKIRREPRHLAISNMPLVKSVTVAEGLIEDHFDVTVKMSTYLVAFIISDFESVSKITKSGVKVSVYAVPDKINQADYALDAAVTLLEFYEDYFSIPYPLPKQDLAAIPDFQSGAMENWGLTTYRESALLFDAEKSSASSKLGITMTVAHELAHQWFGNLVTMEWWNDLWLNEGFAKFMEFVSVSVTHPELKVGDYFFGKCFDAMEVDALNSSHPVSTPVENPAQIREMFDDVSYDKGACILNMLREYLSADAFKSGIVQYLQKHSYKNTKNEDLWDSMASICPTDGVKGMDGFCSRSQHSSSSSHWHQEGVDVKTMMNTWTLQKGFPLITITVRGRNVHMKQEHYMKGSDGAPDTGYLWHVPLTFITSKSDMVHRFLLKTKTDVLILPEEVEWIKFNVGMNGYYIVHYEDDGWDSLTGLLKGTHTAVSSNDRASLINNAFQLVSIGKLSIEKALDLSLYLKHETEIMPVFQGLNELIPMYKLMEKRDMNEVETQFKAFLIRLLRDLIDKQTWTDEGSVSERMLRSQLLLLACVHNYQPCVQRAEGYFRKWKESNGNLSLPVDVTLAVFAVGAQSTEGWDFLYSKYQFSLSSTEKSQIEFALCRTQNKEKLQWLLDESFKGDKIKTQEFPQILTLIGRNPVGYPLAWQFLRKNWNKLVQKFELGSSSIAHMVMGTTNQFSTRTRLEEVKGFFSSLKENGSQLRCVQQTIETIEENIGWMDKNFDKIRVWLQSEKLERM
SIRT5 inh: SIRT5 desuccinylase inhibitors, primary screen, biochemical, fluorescence imaging, single point, set 5; inhibition, % at 15 µM; Purified SirT5, succinyl-peptide AMC, trypsin-coupled fluorescence; NAD-dependent protein deacylase sirtuin-5, mitochondrial (Homo sapiens), Q9NXA8; AID 652115, 2013; actives 1.1% (n = 330,000); in the data active = inhibition above about 15%; inconclusive = no clear call, values can overlap the other calls
DENV2 CPE: inhibitors of DENV2 cytopathic effect, primary screen, cell-based, plate reader, single concentration; AID 651640, 2012; actives 1.7% (n = 350,000); CPE inhibition, % at 9.99 µM; DENV2-infected cells, cytopathic effect rescue; in the data active = CPE inhibition above about 20%, passing the limit was not always enough; inconclusive = no clear call, values can overlap the other calls; tested in BHK-21 cells;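 also: 0% = median of neutral control wells and 100% = median of positive control wells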
CAL PDZ FP-1: untagged CAL PDZ binding inhibitors, primary screen, biochemical, fluorescence polarization, HTS. Golgi-associated PDZ and coiled-coil motif-containing protein (Homo sapiens), Q9HD26. purified CAL PDZ, TMR-peptide fluorescence polarization, 1 h. inhibition, % at 24.9 µM. actives 0.92% (n = 300,000);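 active = mean inhibition of at least 30% with at least half of replicates also reaching 30%; inconclusive = no clear call, values can overlap the other calls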;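 also: 0% = DMSO neutral control and 100% = excess unlabeled competitor peptide PRC23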
CAL PDZ FP-2: CAL PDZ peptide-binding inhibitors, primary screen, biochemical, fluorescence polarization, Cer-tagged CAL PDZ, HTS. Golgi-associated PDZ and coiled-coil motif-containing protein (Homo sapiens), Q9HD26. purified CAL PDZ, TMR-peptide fluorescence polarization, 1 h. inhibition, % at 20 µM. actives 0.02% (n = 330,000). AID 504414, 2011;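 active = highest replicate inhibition of at least 40%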;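 also: plate controls were DMSO neutral control wells for no effect and unlabeled competitor peptide control wells for full effect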
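Material: tagged CAL PDZ protein CerCALP, purified; buffer or medium: sodium phosphate/NaCl buffer pH 7.4 with TCEP, IgG, Thesit; also added: fluorescent TMR peptide probe; schedule: 1 h incubation at room temperature before polarization reading; technique: fluorescence polarization from S- and P-plane intensities, G-factor corrected; control set: unlabelled peptide and DMSO controls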
* = called active by the depositor; ? = inconclusive; nt = no result shown; ! = repeats disagree.

SMILES	S100A4 inh HTS	ERAP1 inh	SIRT5 inh	DENV2 CPE	CAL PDZ FP-1	CAL PDZ FP-2
Cc1cc(O)c(Sc2ncn[nH]2)cc1NS(=O)(=O)c1ccc(Cl)cc1	-6.7	0.3	1.0	13.9	-2.9	-2.5
C[C@@H]1CN([C@H](C)CO)C(=O)CCCn2nncc2CO[C@H]1CN(C)S(=O)(=O)c1ccc(Cl)cc1	-1.4	-2.3	18.5*!	-2.0	nt	nt
CCC(=O)N1C[C@H]2[C@@H](c3ccccc31)[C@@H](CO)N2C(=O)CC	38.0	-2.9	-1.2	-4.5	nt	nt
O=C(CSc1nc2ccccc2c(=O)n1-c1ccccc1)NCC1CCCO1 (centres undefined)	-6.7	82.0*	-4.5	0.5	nt	0.3
O=C(NCc1ccccc1)[C@@H]1[C@@H](CO)[C@@H]2Cn3c(cccc3=O)[C@H]1N2Cc1ccccn1	9.4	1.2	3.7	40.3*	nt	nt
C=CCn1c(-c2cccc3ccccc23)n[nH]c1=S	nt	nt	nt	nt	49.7*	-0.8
C[C@H](CO)N1C[C@H](C)[C@H](CN(C)C(=O)Nc2ccc(F)cc2)OCCCC[C@H](C)Oc2ccc(NC(=O)c3ccccc3)cc2C1=O	0.4	0.3	4.1	83.8*	nt	nt
CN1CCN(c2ccccc2NC(=O)c2ccc(N3CCCC3)c([N+](=O)[O-])c2)CC1	4.1	0.8	-0.6	-3.8	43.3*	58.4*
C[C@@H]1CN([C@H](C)CO)C(=O)c2cccc(N(C)C)c2O[C@@H]1CN(C)S(=O)(=O)c1ccccc1	0.8	-2.1	-0.7	-6.3	nt	nt
COc1cccc(N=Nc2ccc3ccccc3c2O)c1	122.4*	-7.5	-1.4	13.6	-2.3	1.6
COCC#Cc1ccc2c(c1)O[C@@H](CN(C)CC1CCCC1)[C@H](C)CN([C@@H](C)CO)S2(=O)=O	-10.0	-0.5	23.7*	9.8	nt	nt
Cc1noc(C)c1NC(=O)Nc1ccc2c(c1)C(=O)N([C@H](C)CO)C[C@H](C)[C@H](CN(C)Cc1ccc(C(F)(F)F)cc1)OCCCC[C@@H](C)O2	-24.0	0.9	0.0	0.8	nt	nt
COc1ccc(S(=O)(=O)N(C)C[C@H]2Oc3c(NC(=O)c4ccncc4)cccc3C(=O)N([C@@H](C)CO)C[C@@H]2C)cc1	-2.4	-0.1	0.7	0.1	nt	nt
CN(C)CC(=O)N1[C@H](CO)[C@@H](c2ccccc2)C12CN(CCC(F)(F)F)C2	1.3	0.6	-2.7	0.3	nt	nt
COc1cc(CNc2nccn3ccnc23)cc(OC)c1	-19.8	-4.8	nt	36.3*	nt	nt
CC1CCC(C(C)C)C(OC(=O)Cn2c(-c3ccccc3)[n+](C)c3ccccc32)C1 (centres undefined)	-0.5	5.8	18.8*!	-13.6	-2.9	-2.5
CC(=O)N(c1nc(/C=C\C(=O)O)cs1)c1ccccc1F	-7.9	nt	16.9*	?	-1.6	0.0
CO[C@@H]1CN(C)C(=O)c2cc(NC(=O)NC(C)C)ccc2OC[C@H](C)N(Cc2ccc(-c3ccccn3)cc2)C[C@@H]1C	-2.7	-2.7	8.9	6.1	nt	nt
C[C@@H]1CCCCO[C@@H](CN(C)S(=O)(=O)c2ccccc2)[C@H](C)CN([C@@H](C)CO)C(=O)c2cc(NS(=O)(=O)c3cn(C)cn3)ccc2O1	20.4	2.3	-3.9	0.5	nt	nt
O=C(CN1CCOCC1)N1CCCCN2[C@H](CO)[C@H](c3ccc(C#Cc4ccccc4F)cc3)[C@@H]2C1	-17.9	-3.1	5.0	48.3*	nt	nt
Cc1noc(C)c1NC(=O)Nc1cccc2c1O[C@@H](CN(C)S(=O)(=O)c1cn(C)cn1)[C@@H](C)CN([C@@H](C)CO)C2=O	2.3	1.6	0.4	26.6*	nt	nt
CCOC(=O)C1(CCOC)CCN(Cc2cnc(-c3cccc(C)c3)nc2)CC1	-1.1	5.9	20.4*	5.7	-0.5	0.8
COC(=O)[C@H](Cc1c[nH]c2ccccc12)NC(=O)NCc1ccc(OC)cc1	0.4	3.2	-9.6	5.8	-1.0	0.8
CN1c2ccc(Br)cc2[C@H]2[C@H](CCN2S(=O)(=O)c2cccc(F)c2)[C@H]1CO	-1.9	1.4	nt	118.3*	nt	nt
O=C(C[C@@H]1CC[C@@H]2[C@H](COC[C@@H](O)CN2S(=O)(=O)c2cccc(F)c2)O1)Nc1ccccc1	nt	nt	nt	0.7	nt	nt
SMILES	S100A4 inh HTS	ERAP1 inh	SIRT5 inh	DENV2 CPE	CAL PDZ FP-1	CAL PDZ FP-2
COc1ccc2c3c(n(C)c2c1)[C@H](CO)NCC31CCN(C(=O)CC2CC2)CC1	nt	nt	nt	-2.2	nt	nt
C[C@H](CO)N1C[C@H](C)[C@H](CN(C)S(C)(=O)=O)Oc2ccc(NS(=O)(=O)c3ccccc3)cc2CC1=O	-8.1	0.0	-7.1	19.0	nt	nt
CC(/C=C1\SC(=S)N(CCC(=O)Nc2ccc(O)cc2)C1=O)=C\c1ccccc1	-2.4	2.0	-3.4	-7.9	1.7	-2.7
C[C@H]1CN([C@@H](C)CO)C(=O)CCCn2cc(nn2)CO[C@H]1CN(C)S(=O)(=O)c1cccc(F)c1	-14.0	-0.2	0.2	-4.5	nt	nt
Cc1ccc(S(=O)(=O)N2C[C@H]3n4c(=O)ccc(=O)n4C[C@H](OC(=O)NCc4ccccc4)[C@@]3(O)C2)cc1	-1.0	1.7	-1.9	7.9	nt	nt
CC1Cc2ccccc2N1C(=O)NC1CC(=O)N(c2ccc3c(c2)OCCO3)C1 (centres undefined)	1.0	-2.2	-0.5	2.7	1.3	-2.2
CC(C)OC(=O)c1cccc(C(=O)O)n1	6.3	-9.9	18.7*	nt	-0.7	-2.6
CN(C)CCCNC(=O)[C@H]1[C@H](CO)[C@H]2Cn3c(ccc(-c4ccccc4)c3=O)[C@@H]1N2C	2.7	-1.4	-5.5	46.7*	nt	nt
COc1ccc(S(=O)(=O)N(C)C[C@@H]2Oc3cc(C#CC4CCCC4)ccc3S(=O)(=O)N([C@H](C)CO)C[C@H]2C)cc1	21.8	0.8	19.1*	-3.2	nt	nt
CC(=O)N(C)C[C@H]1Oc2ncc(C#CC(C)(C)O)cc2C(=O)N([C@H](C)CO)C[C@H]1C	8.8	0.1	0.8	3.0	nt	nt
C[C@@H]1CN([C@@H](C)CO)C(=O)Cc2cc(NC(=O)Nc3ccc(F)cc3)ccc2O[C@@H]1CN(C)Cc1ccc(Oc2ccccc2)cc1	-3.8	1.4	0.7	8.7	nt	nt
Cc1noc(C)c1S(=O)(=O)Nc1ccc2c(c1)C(=O)N([C@H](C)CO)C[C@H](C)[C@H](CN(C)C(=O)C1CCCCC1)OCCCC[C@@H](C)O2	-8.7	0.1	2.8	46.8*	nt	nt
CNC(=O)C[C@H]1CC[C@@H]2[C@@H](COc3ccc(NC(=O)c4ccccc4OC)cc3C(=O)N2C)O1	2.7	-1.4	3.0	17.3	nt	nt
Cc1noc(C)c1S(=O)(=O)Nc1ccc2c(c1)C(=O)N([C@@H](C)CO)C[C@@H](C)[C@@H](CN(C)C(=O)Nc1ccc3c(c1)OCO3)OCCCC[C@@H](C)O2	-37.1	-1.6	3.1	-2.5	nt	nt
Oc1c(N=Nc2ccc(F)cc2)ccc2ccccc12	-2.2	0.1	-2.2	-6.5	1.9	-0.5
C[C@H](CO)N1C[C@H](C)[C@@H](CN(C)S(=O)(=O)c2ccccc2)Oc2c(cccc2N(C)C)C1=O	10.3	-1.1	25.0*	?	1.7	-0.7
